Measurements taken from ChEMBL document CHEMBL3526081 (Drug Metab Dispos, 2011).

Columns and labels:
[1] = Drug metabolism in Colony-bred Chinese Bama minipig liver microsomes assessed as 1alpha-hydroxylcinobufagin formation at 100 uM at 37 degC after 30 mins by UFLC-ESI-MS analysis in presence of NADPH-generating system; format: ADME, Sus scrofa; conditions: pig, 0.5 h
Outline: (§1)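 Liver microsomes (0.3 mg protein/ml) incubated with 100 µM substrate at 37°C for 30 min, in 100 mM potassium phosphate pH 7.4 with NADPH-generating system (1 mM NADP+, 10 mM glucose 6-phosphate, 1 unit/ml G6PDH, 4 mM MgCl2). Acetonitrile ≤1% final. Stopped with ice-cold acetonitrile and centrifuged. Metabolites identified by UFLC-ESI-MS and quantified by UFLC-DAD at 294 nm against authentic standard curves.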

[2] = Drug metabolism in Colony-bred Chinese Bama minipig liver microsomes assessed as 1alpha-hydroxylcinobufagin formation per mg of protein at 100 uM at 37 degC after 30 mins by UFLC-ESI-MS analysis; format: ADME, Sus scrofa; conditions: pig, 0.5 h; outline: as §1
Liver microsome [3] = test: Drug metabolism in beagle dog liver microsomes assessed as 1alpha-hydroxylcinobufagin formation at 100 uM at 37 degC after 30 mins by UFLC-ESI-MS analysis in presence of 1 uM ketoconazole CYP3A4 inhibitor; format: ADME, Canis lupus familiaris; conditions: 0.5 h
Outline: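 Chemical inhibition: selective P450 inhibitors (furafylline, sulfaphenazole, ketoconazole) added to liver microsome incubations in 100 mM potassium phosphate pH 7.4 with NADPH-generating system at 37°C. Hydroxylated metabolite formation quantified by UFLC at 294 nm against standards. Mean ± S.D. of three experiments in duplicate.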

[4] = Drug metabolism in cynomolgus monkey liver microsomes assessed as 1alpha-hydroxylcinobufagin formation at 100 uM at 37 degC after 30 mins by UFLC-ESI-MS analysis in presence of NADPH-generating system; format: ADME, Macaca fascicularis; conditions: 0.5 h; outline: as §1
Liver microsome [5] = test: Drug metabolism in human liver microsomes assessed as 1alpha-hydroxylcinobufagin formation at 100 uM at 37 degC after 30 mins […] in presence of 2 uM montelukast CYP2C8 inhibitor; format: ADME; conditions: 0.5 h
Liver microsome [6] = test: Drug metabolism in human liver microsomes assessed as 1alpha-hydroxylcinobufagin formation at 100 uM […] by UFLC-ESI-MS analysis; format: ADME; conditions: 0.5 h, read-out: Km(app)
Liver microsome [7] = test: Drug metabolism in human liver microsomes assessed as 1alpha-hydroxylcinobufagin formation at 100 uM at 37 degC after 30 mins […] in presence of 20 uM omeprazole CYP2C19 inhibitor; format: ADME; conditions: 0.5 h

## CC(=O)O[C@H]1[C@H]2O[C@]23[C@@H]2CC[C@@H]4C[C@@H](O)CC[C@]4(C)[C@H]2CC[C@]3(C)[C@H]1c1ccc(=O)oc1 [CINOBUFAGIN]
[1]
  Drug metabolism: metabolite_detected
[2]
  Vmax: 0.25 nmol/min/mg
Liver microsome [3]
  Drug metabolism: metabolite_not_detected
[4]
  Drug metabolism: metabolite_detected
Liver microsome [5]
  Drug metabolism: metabolite_detected
Liver microsome [6]
  Km: 12.5 µM
Liver microsome [7]
  Drug metabolism: metabolite_detected
